Source: paper PMC2695835 (Bioorganic & medicinal chemistry, 2009)
“And” between values parts separate entries of the source, which are not always exact repeats. Equal values may be shown once. Read-outs that look alike come from different tables or passages of the source. Marks after values point to notes of the source that are not given here.

Key:
RAW 264.7 macrophages = type: cell-based; conditions: Mus musculus; for inhibition at 25 µM: RAW264.7, read-out: AA Release Inhibition (%); for IC50: RAW264.7, read-out: IC50 for the inhibition of arachidonic acid release, RAW 264.7 cells stimulated with Kdo2-Lipid A, concentration for half maximal inhibition of the maximum inhibition observed
Outline: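 Mouse RAW 264.7 macrophages were grown in DMEM with 10% FBS, 2 mM glutamine, penicillin/streptomycin and non-essential amino acids at 37 °C in 5% CO2. Cells were seeded at 2 × 10^6 per well and left to adhere overnight. Test compound (25 μM) was added 30 min before Kdo2-Lipid A, and supernatants were collected 1 h later. AA was extracted, quantified by HPLC-MS and normalized to cell number by DNA quantitation.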

GIVA cPLA2 [1] = target: T1, GIVA cPLA2 (Homo sapiens, UniProt P47712); assay: In vitro GIVA cPLA2 inhibition, mixed micellar modified Dole assay; type: biochemical; conditions: mole fraction of inhibitor in total substrate interface required to inhibit the enzyme by 50%; mixed micelles
T1 sequence (P47712 1-749): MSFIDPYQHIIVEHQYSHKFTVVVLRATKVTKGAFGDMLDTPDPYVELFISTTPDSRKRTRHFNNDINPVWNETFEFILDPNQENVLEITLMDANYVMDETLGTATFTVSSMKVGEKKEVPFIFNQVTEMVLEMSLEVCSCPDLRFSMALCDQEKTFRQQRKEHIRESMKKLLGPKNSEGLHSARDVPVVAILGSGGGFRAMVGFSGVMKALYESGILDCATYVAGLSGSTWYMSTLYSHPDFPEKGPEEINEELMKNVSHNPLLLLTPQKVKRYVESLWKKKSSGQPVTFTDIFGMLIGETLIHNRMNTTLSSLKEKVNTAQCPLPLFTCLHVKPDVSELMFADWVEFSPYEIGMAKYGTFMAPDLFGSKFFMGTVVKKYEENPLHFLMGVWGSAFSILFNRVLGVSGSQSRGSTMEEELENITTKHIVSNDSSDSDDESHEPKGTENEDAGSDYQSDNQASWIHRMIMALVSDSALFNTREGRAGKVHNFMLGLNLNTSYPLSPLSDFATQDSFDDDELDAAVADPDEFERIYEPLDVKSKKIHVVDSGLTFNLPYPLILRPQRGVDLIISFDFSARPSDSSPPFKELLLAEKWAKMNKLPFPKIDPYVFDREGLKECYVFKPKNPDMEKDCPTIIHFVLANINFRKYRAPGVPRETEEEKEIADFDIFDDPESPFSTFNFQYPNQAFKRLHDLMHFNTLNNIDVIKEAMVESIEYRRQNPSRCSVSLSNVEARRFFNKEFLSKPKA

GIVA cPLA2 [2] = target: T1, GIVA cPLA2; conditions: reference 2-oxoamide inhibitors; ref [15]; cited from earlier work
GVIA iPLA2 = target: T2, GVIA iPLA2 (Homo sapiens, UniProt O60733); conditions: reference 2-oxoamide inhibitors; ref [15]; cited from earlier work
T2 sequence (O60733 1-806): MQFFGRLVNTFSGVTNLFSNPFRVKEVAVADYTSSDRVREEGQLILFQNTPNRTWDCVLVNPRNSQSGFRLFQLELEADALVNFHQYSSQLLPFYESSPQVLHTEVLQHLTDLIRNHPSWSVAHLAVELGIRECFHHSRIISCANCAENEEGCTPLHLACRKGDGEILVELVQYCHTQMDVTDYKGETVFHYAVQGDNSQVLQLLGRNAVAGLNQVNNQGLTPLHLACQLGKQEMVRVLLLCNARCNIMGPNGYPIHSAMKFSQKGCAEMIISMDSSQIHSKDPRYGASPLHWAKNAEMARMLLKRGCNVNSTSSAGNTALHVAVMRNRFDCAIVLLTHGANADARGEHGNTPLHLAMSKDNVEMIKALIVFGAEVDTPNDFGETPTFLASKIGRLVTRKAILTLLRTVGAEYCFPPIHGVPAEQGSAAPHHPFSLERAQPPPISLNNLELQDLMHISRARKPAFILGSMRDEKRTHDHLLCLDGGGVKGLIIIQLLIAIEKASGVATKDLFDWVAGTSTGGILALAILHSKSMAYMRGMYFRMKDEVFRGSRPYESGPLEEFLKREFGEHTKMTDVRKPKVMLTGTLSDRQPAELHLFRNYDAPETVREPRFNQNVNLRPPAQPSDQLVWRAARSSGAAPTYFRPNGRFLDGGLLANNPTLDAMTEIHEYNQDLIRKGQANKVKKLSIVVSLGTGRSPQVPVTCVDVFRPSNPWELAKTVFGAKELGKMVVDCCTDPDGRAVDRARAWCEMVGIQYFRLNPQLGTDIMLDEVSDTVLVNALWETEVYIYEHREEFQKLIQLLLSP

Work on `CCCCCCCCCCCCCCC(=O)C(=O)N[C@@H](CCCC)CCCC(=O)O` [Compound 35] yielded an inhibition at 25 µM (RAW 264.7 macrophages) of 59 ± 4% and an IC50 (RAW 264.7 macrophages) of 7 µM.
`CCCCCCCCCCCCCCC(=O)C(=O)N[C@H](CCC(=O)O)CC(C)C` [Compound 25] gave an inhibition at 25 µM (RAW 264.7 macrophages) of 62 ± 5%.
With `CCCCCCCCCCCCCCC(=O)C(=O)N[C@@H](CCCC)CCC(=O)O` [Compound 26] the inhibition at 25 µM (RAW 264.7 macrophages) was 79 ± 0.5%.
In the case of `CCCCCCCCCCCCCCC(=O)C(=O)N[C@H](C(=O)NCC(=O)OC(C)(C)C)C(C)C` [Compound 8b, (S)-tert-Butyl 2-(3-methyl-2-(2-oxohexadecanamido)butanamido)acetate], the “GIVA cPLA2 XI(50)” value (GIVA cPLA2 [1]) is reported as 0.028 ± 0.015 mole fraction.
`CCCCCCCCCCCCCCC(=O)C(=O)N[C@H](/C=C/C(=O)O)CCCC` [Compound 30] showed an inhibition at 25 µM (RAW 264.7 macrophages) of 74 ± 8% and an IC50 (RAW 264.7 macrophages) of about 25 µM.
For `CCCCCCCCCCCCCCC(=O)C(=O)NCCCC(=O)CO` [AX006], the “GIVA cPLA2 XI(50)” value (GIVA cPLA2 [2]) is listed as 0.024 mole fraction and 0.024 ± 0.015 ^b mole fraction.
In the case of `CCCCCCCCCCCCCCC(=O)C(=O)N[C@@H](CCCC)C(=O)NCC(=O)OC` [Compound 4a, (S)-Methyl 2-(2-(2-oxohexadecanamido)hexanamido)acetate], the “GIVA cPLA2 XI(50)” value (GIVA cPLA2 [1]) is reported as 0.021 ± 0.009 mole fraction.
With `CCCCCCCCCCCCCCC(=O)C(=O)N[C@H](/C=C/C(=O)OCC)CCCC` [Compound 33] the inhibition at 25 µM (RAW 264.7 macrophages) was 16 ± 6%.
With `CCCCCCCCCCC(=O)C(=O)N[C@@H](CCCC)CCC(=O)O` [Compound 20] the inhibition at 25 µM (RAW 264.7 macrophages) was 56 ± 6% and the IC50 (RAW 264.7 macrophages) was 10 µM.
For `CCCCCCCCCCCCCCC(=O)C(=O)N[C@@H](CCCC)COCC(=O)O` [Compound 18, (S)-2-(2-(2-oxohexadecanamido)hexyloxy)acetic acid], the “GIVA cPLA2 XI(50)” value (GIVA cPLA2 [1]) was 0.017 mole fraction and 0.017 ± 0.002 mole fraction and the IC50 (RAW 264.7 macrophages) was about 2 µM.
Work on `CCCCCCCCCCCCCCC(=O)C(=O)NCCCCC(=O)OC(C)(C)C` [Compound 34] yielded an inhibition at 25 µM (RAW 264.7 macrophages) of 11 ± 6%.
For `CCCCCCCCCCCCCCC(=O)C(=O)N[C@@H](CCCC)C(=O)NCC(=O)O` [Compound 9a, (S)-2-(2-(2-Oxohexadecanamido)hexanamido)acetic acid], the “GIVA cPLA2 XI(50)” value (GIVA cPLA2 [1]) was 0.035 ± 0.014 mole fraction.
With `CCCCCCCCCCCCCCC(=O)C(=O)N[C@H](/C=C/C=C/C(=O)O)CCCC` [Compound 28] the inhibition at 25 µM (RAW 264.7 macrophages) was 6 ± 10%.
`CCCCCCCCCCCCCCC(=O)C(=O)NCC(=O)OC` [Compound 37] gave an inhibition at 25 µM (RAW 264.7 macrophages) of 30 ± 2%.
In the case of `CCCCCCCCCCC(=O)C(=O)N[C@@H](CCCC)C(=O)O` [Compound 21], the inhibition at 25 µM (RAW 264.7 macrophages) is reported as 27 ± 6%.
Molecule `CCCCCCCCCCCCCCC(=O)C(=O)NCCCC(=O)O` [Compound 19] has an inhibition at 25 µM (RAW 264.7 macrophages) of 52 ± 5% and an IC50 (RAW 264.7 macrophages) of about 25 µM.
For `CCCCCCCCCCCCCCC(=O)C(=O)NCCCC(=O)COCC` [AX048], the “GIVA cPLA2 XI(50)” value (GIVA cPLA2 [2]) is given as 0.022 ± 0.009 ^b mole fraction and the “GVIA iPLA2 XI(50)” value (GVIA iPLA2) is given as 0.027 ± 0.009 ^b mole fraction.
With `CCCCCCCCCCCCCCC(=O)C(=O)N[C@H](C(=O)NCC(=O)O)C(C)C` [Compound 9b, (S)-2-(3-Methyl-2-(2-oxohexadecanamido)butanamido)acetic acid] the “GIVA cPLA2 XI(50)” value (GIVA cPLA2 [1]) was 0.061 ± 0.017 mole fraction.
